Results collected from several papers.
Target: Alpha-glucosidase MAL12 (MAL12, Saccharomyces cerevisiae S288c, UniProt P53341)
Observed: enzyme activity
Mode: inhibitor

CC(C)(CO)CC1=C(O)C(=O)c2ccccc2C1=O  IC50: > 200 µM
COc1ccc(-c2nn(-c3ccccc3)cc2C2C3=C(CC(C)(C)CC3=O)n3c(=O)c4ccccc4c(=O)n32)cc1 (stereo not drawn)  IC50 (absorbance): 229 µM
C[C@H]1CN(C(=O)Nc2ccc(Cl)c(Cl)c2)CCN1c1ccnc(Nc2ccc(Cl)cc2)n1  IC50 (absorbance; pH 6.9): 1.82 µM
Nc1c(-c2ccc(Cl)cc2)nc2ncnn2c1-c1cccs1  IC50 (absorbance): 82.4 µM
C[C@H]1CN(C(=O)Nc2ccc(C(F)(F)F)cc2)CCN1c1ccnc(Nc2ccc(F)cc2)n1  IC50 (absorbance; pH 6.9): 1.82 µM
CCCCCCCCCCCC(=O)OCC(C)(C)CC1=C(O)C(=O)c2ccccc2C1=O  IC50: 2.6 µM
Nc1c(-c2ccccc2)nc2ncnn2c1-c1ccccc1Cl  IC50 (absorbance): 125 µM
CC1(C)CC(=O)C2=C(C1)n1c(=O)c3ccccc3c(=O)n1C2c1cn(-c2ccccc2)nc1-c1ccc([N+](=O)[O-])cc1 (stereo not drawn)  IC50 (absorbance): 285 µM
C[C@@H]1CN(C(=O)Nc2ccc(C(F)(F)F)cc2)CCN1c1ccnc(Nc2ccc(Cl)c(O)c2)n1  IC50 (absorbance; pH 6.9): 2.08 µM
CC1(C)CC(=O)C2=C(C1)n1c(=O)c3ccccc3c(=O)n1C2c1cn(-c2ccccc2)nc1-c1ccc(Cl)cc1 (stereo not drawn)  IC50 (absorbance): 209 µM
C[C@H]1CN(C(=O)Nc2ccc(C(F)(F)F)cc2)CCN1c1ccnc(Nc2ccc(Cl)c(Cl)c2)n1  IC50 (absorbance; pH 6.9): 1.69 µM
CC(=O)C1=C(C)n2c(=O)c3ccccc3c(=O)n2C1c1cn(-c2ccccc2)nc1-c1ccc(C)cc1 (stereo not drawn)  IC50 (absorbance): 167 µM
Cc1ccc(-c2nc3ncnn3c(-c3ccc(Br)cc3)c2N)cc1  IC50 (absorbance): 68.7 µM
CC(=O)C1=C(C)n2c(=O)c3ccccc3c(=O)n2C1c1cn(-c2ccccc2)nc1-c1ccc(Cl)cc1 (stereo not drawn)  IC50 (absorbance): 359 µM
COc1cc(/C=C/c2ccc(O)cc2)cc(OC)c1  IC50 (absorbance; pH 6.8): 1570 µM
